The target of assay [1] is T1, Adenosine receptor A3 (Homo sapiens, UniProt P0DMS8).
T1 sequence (P0DMS8 whole entry): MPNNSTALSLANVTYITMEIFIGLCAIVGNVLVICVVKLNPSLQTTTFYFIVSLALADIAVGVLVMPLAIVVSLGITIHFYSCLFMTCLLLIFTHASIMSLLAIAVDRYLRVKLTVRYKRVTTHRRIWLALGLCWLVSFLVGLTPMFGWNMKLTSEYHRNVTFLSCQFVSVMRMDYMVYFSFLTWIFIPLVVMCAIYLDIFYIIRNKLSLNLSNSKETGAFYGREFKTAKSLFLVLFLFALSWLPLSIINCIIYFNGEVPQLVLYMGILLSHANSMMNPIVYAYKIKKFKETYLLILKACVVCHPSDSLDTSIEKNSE
As to the kind of experiment: Displacement of [3H]NECA from recombinant human adenosine A3 receptor expressed in CHO cell membranes measured after 180 mins. (In general: Loss of bound radioactivity is the signal in a displacement assay; it reports binding, not function.)

Assay [2] addresses Adenosine receptor A2a (Homo sapiens, UniProt P29274). As to the kind of experiment: Displacement of [3H]NECA from recombinant human adenosine A2A receptor expressed in CHO cell membranes measured after 90 mins.
Assay [3] addresses T2, Adenosine receptor A1 (Homo sapiens, UniProt P30542).
T2 sequence (P30542 whole entry): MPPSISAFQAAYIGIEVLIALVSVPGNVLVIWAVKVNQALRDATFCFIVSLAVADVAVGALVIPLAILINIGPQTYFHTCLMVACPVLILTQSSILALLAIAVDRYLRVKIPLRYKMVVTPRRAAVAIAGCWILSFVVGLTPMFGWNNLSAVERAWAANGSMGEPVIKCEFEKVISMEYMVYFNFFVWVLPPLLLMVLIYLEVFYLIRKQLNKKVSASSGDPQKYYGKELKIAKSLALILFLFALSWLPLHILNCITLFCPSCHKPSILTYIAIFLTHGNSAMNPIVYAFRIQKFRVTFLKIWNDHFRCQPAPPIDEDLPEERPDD
As to the kind of experiment: Displacement of [3H]DPCPX from human adenosine A1 receptor expressed in CHO cell membranes after 180 mins. A digest of the protocol: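 Membranes (30 µg protein) are incubated with 3 nM [3H]DPCPX at 25 °C in Tris-HCl 50 mM, MgCl2 2 mM, ADA 2 U/mL, pH 7.4. Six test concentrations are used, and nonspecific binding is set with 50 µM R-PIA. The Kd of 3 nM is used for Ki. Values are the mean of at least three experiments, each in duplicate.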

For assay [4], the target named is T3, Adenosine receptor A2b (Homo sapiens, UniProt P29275).
T3 sequence (P29275 whole entry): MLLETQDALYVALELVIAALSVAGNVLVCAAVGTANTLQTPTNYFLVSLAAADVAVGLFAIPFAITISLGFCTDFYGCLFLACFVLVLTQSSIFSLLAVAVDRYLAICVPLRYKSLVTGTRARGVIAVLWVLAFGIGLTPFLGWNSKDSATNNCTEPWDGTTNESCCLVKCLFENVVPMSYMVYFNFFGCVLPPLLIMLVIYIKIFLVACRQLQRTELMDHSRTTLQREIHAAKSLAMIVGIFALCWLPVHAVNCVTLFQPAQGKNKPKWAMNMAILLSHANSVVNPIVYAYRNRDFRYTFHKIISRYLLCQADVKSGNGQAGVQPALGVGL
As to the kind of experiment: Displacement of [3H]NECA from recombinant human adenosine A2B receptor expressed in CHO cell membranes measured after 180 mins.

For assay [5], the target named is T1, Adenosine receptor A3. As to the kind of experiment: Antagonist activity at recombinant human adenosine A3 receptor expressed in CHO cells assessed as reduction in Cl-IB-MECA-induced inhibition of forskolin-stimulated [3H]cAMP accumulation preincubated for 10 mins followed by Cl-IB-MECA addition measured after 30 mins by liquid scintillation counting method. The format is functional, cell-based. A digest of the protocol: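 A3 AR CHO cells are plated at about 30,000 per well and used 24 h later. They are preincubated 15 min at 37 °C in DMEM containing ADA 1 U/mL and Ro20-1724 20 µM. Compound is added 10 min before Cl-IB-MECA, with 1 µM forskolin present. The reaction is stopped with 0.4 N HCl and neutralised with KOH. cAMP is measured by competitive binding of [3H]cAMP (2 nM) to bovine adrenal binding protein for 150 min at 0 °C, then filtered and counted by scintillation.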
Background: Cyclic AMP is a second messenger, typically raised through Gs and lowered through Gi signalling.

The structures appear in SMILES notation. Some results are limits rather than exact numbers.

Adenosine receptor A2a, sequence (P29274 whole entry): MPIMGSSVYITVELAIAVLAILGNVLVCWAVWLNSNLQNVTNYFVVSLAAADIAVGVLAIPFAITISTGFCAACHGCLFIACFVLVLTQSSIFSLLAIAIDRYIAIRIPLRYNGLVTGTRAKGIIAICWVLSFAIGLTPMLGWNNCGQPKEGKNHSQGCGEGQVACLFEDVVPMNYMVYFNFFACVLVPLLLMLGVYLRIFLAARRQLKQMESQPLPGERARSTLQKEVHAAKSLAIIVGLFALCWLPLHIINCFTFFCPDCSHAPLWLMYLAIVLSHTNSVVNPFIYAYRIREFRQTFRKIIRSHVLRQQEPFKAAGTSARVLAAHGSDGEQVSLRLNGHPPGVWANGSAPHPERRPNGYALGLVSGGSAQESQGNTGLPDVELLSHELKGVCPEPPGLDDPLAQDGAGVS

What is called Ki is the dissociation constant of the complex between target and ligand, obtained from inhibition or displacement. Regarding `CCCOc1cc(NC(C)=O)nc(S[C@H](C)c2ccccc2)n1`, in assay [1], the Ki was found to be 737 nM.

On to `CCCOc1cc(NC(C)=O)nc(SC(C)c2ccccc2)n1` (racemic), for which the Ki is over 1000 nM in assay [2], 580 nM in assay [1], over 1000 nM in assay [3] and over 1000 nM in assay [4].

As for `CCCSc1nc(NC(C)=O)cc(O[C@H](C)c2ccccc2)n1`, the Ki in assay [1] was 1.7 nM.

The IC50 is the point on the concentration scale where inhibition reaches its midpoint. In the case of `CCCSc1nc(NC(C)=O)cc(O[C@@H](C)c2ccccc2)n1`, the Ki in assay [1] is 0.5 nM. The IC50 in assay [5] amounted to 7.9 nM.

Turning to `CC[C@@H](C)Oc1cc(NC(C)=O)nc(SCc2ccccc2)n1`, the Ki in assay [1] was determined as 1390 nM.

As to `CCCOc1cc(NC(C)=O)nc(S[C@@H](C)c2ccccc2)n1`, the Ki in assay [1] amounted to 440 nM. Also, the IC50 in assay [5] came out at 428 nM.

As for `CC[C@H](C)Oc1cc(NC(C)=O)nc(SCc2ccccc2)n1`, the Ki in assay [1] is 183 nM. Also, the IC50 in assay [5] is 153 nM.

As for `CCC(C)Oc1cc(NC(C)=O)nc(SCc2ccccc2)n1` (racemic), the Ki in assay [2] is over 1000 nM; in assay [1] it was 195 nM; in assay [3], over 1000 nM; in assay [4] it was over 1000 nM.

Regarding `CCCSc1nc(NC(C)=O)cc(OC(C)c2ccccc2)n1` (racemic), the Ki in assay [2] was over 1000 nM; in assay [1], 0.6 nM; in assay [3], over 1000 nM; in assay [4], over 1000 nM.

Values taken from ChEMBL document CHEMBL4261564, “Studies on enantioselectivity of chiral 4-acetylamino-6-alkyloxy-2-alkylthiopyrimidines acting as antagonists of the human A3 adenosine receptor” (Medchemcomm, 2018).
